Hsp70 activator = Hsp70 transcriptional activators, primary screen, cell-based, HeLa, Hsp70 promoter luciferase, luminescence, 10 µM; 200,000 compounds, 0.04% hits; activation, % at 10 µM; HeLa Hsp70 promoter luciferase reporter; scaled: vehicle 0, proteasome-inhibitor control 100%; AID 1203, 2008;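 active = activation above the mean across all tested compounds plus 3 SD, cutoff set per campaign, cut at about 5.5% in these data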
T cruzi repl = inhibitors of intracellular T. cruzi growth, primary screen, luminescence, NIH3T3 host cells; T. cruzi beta-gal in NIH3T3, 90 h; inhibition, % (concentration not given with the values); 300,000 compounds, 1.4% hits; AID 1885, 2009;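 active = mean inhibition across valid replicates above about 55%, limit read from the data; inconclusive = mean below that limit but half or more replicates reach it; inactive = mean below it, under half of replicates reach it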;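 note: signal also drops with host cell toxicity which is not excluded here; higher percent means less beta-gal luminescence so fewer parasites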
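Read-out: Parasite load inhibition, % | Test system: Mouse NIH/3T3 fibroblasts infected with β-gal-expressing T. cruzi Tulahuen C4 | Amount: 5,000 cells/well | Medium: DMEM, 2% fetal bovine serum | Signal: GalScreen β-gal luminescence, detergent lysis, 60 min | Timing: 3 h attach, ≥90 h co-culture | Also added: Tulahuen C4 trypomastigotes, 5000/well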
HSF1 inhib = HSF1 inhibitors in luciferase reporter cells, primary screen, cell-based, NIH3T3, luminescence. NIH3T3-HGL HSE-luciferase, MG132-induced, luminescence 8 h; active compounds read low. activity change, negative = inhibition, % at 7.5 µM (by protocol). 300,000 compounds, 0.77% hits;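 active = more than half of replicate wells show activity change below -50%, luminescence cut by over half; inconclusive = some wells, but at most half, below -50%; inactive = no replicate well below -50%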;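 note: luciferase reports HSF-1 transcriptional activity via heat shock element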
HSF1 activator = HSF-1 activators, primary screen, NIH3T3-HGL cells, MG132 stress, luminescence, single point; NIH3T3-HGL HSF-1 luciferase reporter, 8 h; 100% = twice DMSO control signal; activation, % at 9 µM; 300,000 compounds, 1.7% hits; AID 504408, 2011;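 active = mean replicate activation of at least 50% with a set share of replicates each reaching 50%; inconclusive = only one of those two conditions met; inactive = mean below 50% and too few replicates reaching it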
L major viab = Leishmania major promastigote growth inhibition, primary screen. AID 1063, 2008. 200,000 compounds, 9% hits. inhibition, % at 10 µM. Leishmania major promastigotes, resazurin fluorescence viability; in the data active = inhibition above about 50%;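 note: promastigotes grown with compound for 44 hours at 28 °C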
Each line names hits and unclear results; the compound was inactive in the other large screens. The entries come from a sample that favours hits as a whole.

CCOC(=O)c1cccc(NC(=O)CSc2nnnn2CC)c1	none
O=C(Nc1nc(-c2ccccn2)cs1)c1ccc(Br)s1	L major viab 100.4
CN1CCN(C(=O)CCN2C(=O)/C(=C/c3ccc(F)cc3)SC2=S)CC1	none (no result: Hsp70 activator, L major viab)
COc1ccc2c(c1)c1nnc(SCC(=O)N3C(C)CCCC3C)nc1n2C (stereo not given)	L major viab 78
COc1ccc(-c2csc(NC(=O)c3ccc(S(=O)(=O)N4CCc5ccccc5C4)cc3)n2)c(OC)c1	L major viab 90 (no result: HSF1 inhib, HSF1 activator)
Cc1nc(N2CCN(Cc3ccccc3)CC2)nc2c1C(=O)CC(C)C2 (stereo not given)	T cruzi repl 71
CCCCc1nc2cc(Cl)ccc2o1	none
Fc1ccc(NC(=S)N2CCN(C/C=C/c3ccccc3)CC2)c(F)c1	L major viab 81.0
COC(=O)c1ccc(COc2ccccc2/C=C(\C#N)C(=O)Nc2c(C)cc(C)cc2C)cc1	HSF1 activator 93, L major viab 100
COc1ccc(-c2nnc(SCc3ccccc3F)o2)cc1	HSF1 activator 54
O=C1/C(=C\c2ccco2)SC(=S)N1Cc1ccccc1	none
O=C(c1cc(-c2ccc(Cl)cc2)on1)N1CCCCCC1	none (no result: Hsp70 activator, L major viab)
CC(C)(C)NC(=O)COc1ccc(CNCc2cccnc2)cc1	L major viab 89.1
O=C(/C=C/c1ccco1)NC(=S)Nc1nc(-c2ccc(Cl)cc2)cs1	HSF1 activator 63
O=C(N/N=C/c1ccc([N+](=O)[O-])o1)C(=O)Nc1ccc(C(=O)O)cc1	none (no result: Hsp70 activator, L major viab)
COc1ccc(N/C(=C(/C(Cl)=C(Cl)Cl)[N+](=O)[O-])n2nnc3ccccc32)cc1OC	none
COc1ccccc1CCNC(=O)c1ccc(NC(=O)CC2SC(N3CCCC3)=NC2=O)cc1 (stereo not given)	none (no result: Hsp70 activator, L major viab)
CCCN(Cc1ccccc1)C(=S)Nc1ccc(SC(F)F)cc1	L major viab 53
CC(C)c1ccc2c(c1)C(N1CCNCC1)Cc1ccc(F)cc1S2 (stereo not given)	none (no result: Hsp70 activator, T cruzi repl, L major viab)
O=S(=O)(/N=C(/Nc1cccc2ccccc12)c1ccccc1)c1ccc(F)cc1	HSF1 activator 51.8 (no result: Hsp70 activator, L major viab)
O=C(Nc1cc(S(=O)(=O)Nc2ccc(Cl)cc2)ccc1O)c1ccc(S(=O)(=O)N2CCCCCC2)cc1	none
CC(=C/c1ccccc1)/C=N/Nc1nc(N2CCOCC2)nc(N2CCOCC2)n1	L major viab 63
Cc1ccnn1CCC(=O)O	none (no result: Hsp70 activator, L major viab)
COc1ccc(CCN2C(=O)CC(NNC(=O)c3cccc(O)c3)C2=O)cc1 (stereo not given)	none
O=C(NCc1ccccn1)C(=O)Nc1nc(C23CC4CC(CC(C4)C2)C3)cs1	L major viab 67.9
O=C(CSc1nnc2ccccn12)Nc1nsc(-c2ccccc2)n1	none
CC(C(=O)NC1CC(C)(C)NC(C)(C)C1)c1ccc([N+](=O)[O-])cc1 (stereo not given)	HSF1 inhib -58.7
CCOC(=O)C(C(C)C)C(N)Cc1ccc(F)cc1 (stereo not given)	none
CC(CCc1ccccc1)NC(=O)/C=C/c1ccc(Cl)cc1 (stereo not given)	L major viab 52.4
CCN(c1ccccc1)S(=O)(=O)c1cccc(C(=O)Nc2ccc(C)cn2)c1	none (no result: Hsp70 activator, L major viab)
CC(C(=O)N1CCCc2c1c(=O)oc1ccc(O)cc21)N1CCc2ccccc2C1 (stereo not given)	L major viab 95
CCCC(=O)c1c[nH]c(C(=O)N2CCOCC2)c1	none
N#CCC(=O)Nc1ccc(C(F)(F)F)cc1N1CCOCC1	none
CC[n+]1c(/C=C/N(C)c2ccccc2)oc2ccccc21	T cruzi repl 78.4, L major viab 100.0
COc1ccccc1N1CCN(C2CCN(S(=O)(=O)c3ccc4ccccc4c3)CC2)CC1	L major viab 54.9
CCN1CCN(C(=S)c2ccc(Cl)c(Cl)c2)CC1	L major viab 90.4
Cc1ccc(C2SCCN2C(=O)c2ccc([N+](=O)[O-])cc2)cc1 (stereo not given)	L major viab 50.0
O=C(Nc1nccs1)c1ccc(-c2ccccc2Cl)o1	HSF1 activator 60.8
COc1ccccc1/C=C(/C(=O)OCC(=O)Nc1ccccc1C)c1ccccc1	none
Fc1cccc(/C=N/Nc2nc3ccccc3[nH]2)c1	L major viab 83
CC(C)(C)CC(=O)NCCc1csc(-c2ccccc2)n1	T cruzi repl 60.7, HSF1 activator 63.4 (no result: Hsp70 activator, L major viab)
S=c1[nH]nc(COc2ccccc2)n1/N=C/c1c(Cl)cccc1Cl	none (no result: Hsp70 activator, L major viab)
CCCNC(=O)c1ccccc1NC(=O)c1ccc(CSc2ccccc2)cc1	none
Cc1ccc(-c2csc(NC(=O)COC(=O)c3cccc(S(=O)(=O)N4CCOCC4)c3)n2)cc1	none
Cc1ccc(C2=NN3C(C2)c2ccccc2OC32C(=O)Nc3ccccc32)cc1 (stereo not given)	L major viab 99.8
O=[N+]([O-])c1ccc(-c2cn(-c3ccccc3)c(=S)[nH]2)cc1	none
O=C(CCl)N(c1ccccc1)c1ccccc1	L major viab 77
Cc1ccc(CNC(=O)C2CCCN(S(=O)(=O)c3c(C)noc3/C=C/N(C)C)C2)cc1 (stereo not given)	none (no result: Hsp70 activator, L major viab)
CC(C)c1ccccc1NC(=O)COc1ccc2c(=O)c(Oc3ccc4ccccc4c3)coc2c1	none
COc1ccc(C(=S)N2CCN(S(=O)(=O)c3ccccc3)CC2)cc1	none (no result: Hsp70 activator, L major viab)
CN1CCC(N(C)C(=O)c2ccccc2Nc2ccc(SC(F)F)cc2)CC1	T cruzi repl 59
COc1ccc(F)cc1C(=O)C1CCCN(Cc2c[nH]c3ccccc23)C1 (stereo not given)	none
Fc1cccc(CN2CCN(Cc3nc(CCc4ccccc4)no3)CC2)c1	L major viab 79
COc1ccc(C)cc1NC(=O)CN1CCN(C/C=C/c2ccccc2)CC1	L major viab 86.2
CCOC(=O)CC1CCCCN1C(=O)c1ccc2nc(CCOC)oc2c1 (stereo not given)	none (no result: Hsp70 activator, L major viab)
CCn1nnc(NC(=O)C(c2ccccc2)c2ccccc2)n1	none
COc1cc(C(=O)NCC2CCCO2)cc(OC)c1OC (stereo not given)	none
COc1ccccc1C(=O)NNC(=S)NC(=O)c1sc2ccccc2c1Cl	L major viab 54
Nc1ccn(Cc2ccc(F)cc2)n1	none
CCC(c1nnnn1Cc1cccs1)N1CCN(c2nc3ccccc3s2)CC1 (stereo not given)	T cruzi repl inconclusive
CCCCN(CC)CCNC(=S)Nc1ccc2nc(N3CCN(C)CC3)cc(C)c2c1	T cruzi repl 63.9 (no result: Hsp70 activator, L major viab)
O=C(NNc1ncnc2c1cnn2-c1cccc(Cl)c1)c1ccco1	HSF1 activator 64 (no result: Hsp70 activator, L major viab)
Cc1ccc(OCC(=O)c2cc(C)n(-c3ccccc3)c2C)c([N+](=O)[O-])n1	HSF1 inhib -62

Screening data deposited in PubChem BioAssay by several laboratories.
